Among the data in the RNAGym collection of RNA variant scans (doi:10.1126/science.aae0568) are yeast fitness values, retold here.

Variants at the floor of the assay were thinned out.

First the molecules themselves.
B1: tRNA (parent)
chain: GUUCCGUUGGCGUAAUGGUAACGCGUCUCCCUCCUAAGGAGAAGACUGCGGGUUCGAGUCCCGUACGGAACG

This data set covers variants of B1. Description: yeast fitness relative to wild type (ratio to wild type); higher = fitter; tRNA-Arg(CCU), competitive growth, 37 C, YPD. A digest of the protocol: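 Amplicons of the tRNA-Arg(CCU) gene were sequenced, 100-nucleotide paired-end, from the start population and from each end population of a pooled yeast competition. The competition, in six parallel replicates, lasted 24 hours in YPD at 37°C. Fitness relative to wild type was calculated from changes in genotype frequencies. Genotypes had to have ≥ 100 starting reads, and estimates < 0.5 were set to 0.5.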
Turning to GUUCCGUUGGCGUAAUGGUAUCGCGUAUCCCUCCUAAGGAGAAGACUGCCGCUUCGAGUCCCGUACGGAACG [A21U C27A G50C G52C], the yeast fitness is ≤ 0.5. With GUUCCGUUGGCGUAAUGGUAUCGCGUCUCCAUCCUAAGCAGAAGACUGCGGGUUCGAGUCCGGUACGGAACG [A21U C31A G39C C62G] the figure was ≤ 0.5; with GUUCCGUUGGCGUAAUGGUAUCGCGUCUCUCUCCUGAGGAGAAAACUGCGGGUUCGAGUCCCGUACGGAACG [A21U C30U A36G G44A], ≤ 0.5. To GUUCCGUUGGCGUAAUGGUAUUGCGUCUCCCUCCUAAGGAGAAGACUGCGGGUUCGAGCCCCGUACGGAACG [A21U C22U U59C] belongs ≤ 0.5; to GUUCCGUUGGCGUAAUGGUAUCGUGUCUCCCUCCUACGGAGAAGACUGCGGGUUCGAGUCCCGUACGGAACG [A21U C24U A37C], 0.683; to GUUCCGUUGGCGUAAUGGUAUCGCGUCUCCCUCCUAAGGAGAAGACUGCGGGUUCGUGUCCCGUACGGAACG [A21U A57U], 0.61. With GUUCCGUUGGCGUAAUGGUAUCGCGUGUCCCUCCUUAGCAGAAGACUGCGGGUUCGAGUCCCGUACGGAACG [A21U C27G A36U G39C], the yeast fitness was ≤ 0.5. With GUUCCGUUGGCGUAAUGGUAUCGCGUCUCGCCCCUAAGGAGAAGACUGCGGGUUCGAGUCCCGUACGGAACG [A21U C30G U32C], the yeast fitness is ≤ 0.5.

Consider GUUCCGUUGGCGUAAUGGUAUCGCGUGCCUCUCCUAAGGAGAAGACUGCGGGGUCGAGUCACGUACGGAACG [A21U C27G U28C C30U U53G C61A], for which the yeast fitness amounted to 0.78.

With GUUCCGUUGGCGUAAUGGUAUCGCGUCUCCCUCCUAAGGAGAAGGCUGAGGGUUCGAGUCCCGUACGGAACG [A21U A45G C49A], the yeast fitness is ≤ 0.5. On to GUUCCGUUGGCGUAAUGGUAUCGCGUCUCCCUCCUAAGGAGUAGACUGCGGGUUCGGGUCCCGUACGGAACG [A21U A42U A57G], for which the yeast fitness is 0.548. As for GUUCCGUUGGCGUAAUGGUAUCGUGUCUCCCUCCUAAGGAGAAGACUGCGGGUUCGUGUCCCGUCCGGCACG [A21U C24U A57U A65C A69C], the yeast fitness is ≤ 0.5.

Consider GUUCCGUUGGCGUAAUGGUAUCGCGUCUCUCUCCUAAGGAGAAGAUUGCGGGUUCGAGUCCCGUACGGUACG [A21U C30U C46U A69U], for which the yeast fitness is ≤ 0.5. With GUUCCGUUGGCGUAAUGGUAUCGCGUCUCCAUCAUAAGCAGAAGACUGCGGGUUCGAGUCACGUACGGAACG [A21U C31A C34A G39C C61A] the figure was ≤ 0.5; with GUUCCGUUGGCGUAAUGGUAUCGCGUCUCCGUCCUAAGGAGGAGACUGCGGGAUCGAGUCCCGUACGAAACG [A21U C31G A42G U53A G68A], ≤ 0.5; with GUUCCGUUGGCGUAAUGGUAUCGCGUCUCCGUCCUAAGGAGAAGCCUGCGGGUUCGAGUCCCGUACGGAACG [A21U C31G A45C], ≤ 0.5. To GUUCCGUUGGCGUAAUGGUAUCGCGUCUGCCUCCUAAGGAGAAGACUGCGGGUUCGAGUCCCGUACGGAACG [A21U C29G] belongs 0.561; to GUUCCGUUGGCGUAAUGGUAUCGCGUCUUCCUCCUAAGGAGAAGACUGCGGGUUCGAGUCCCGUACGGAACG [A21U C29U], 0.588; to GUUCCGUUGGCGUAAUGGUAUCGCGUCUCCCUGCUAAGGAGAAGACUGCGGGUUCGAGUCCCGUACGGAUCG [A21U C33G A70U], ≤ 0.5. With GUUCCGUUGGCGUAAUGGUAUCGCGUGUCGCUCCUAAGGAGAAGACUGCGGGUUCGAGUCCCGUACGGAACG [A21U C27G C30G] the figure was ≤ 0.5; with GUUCCGUUGGCGUAAUGGUAUCGCGUCUCCCUCCUAAGGAGACGACUGCGGGUUCGAGUCCUGUUCGGAACG [A21U A43C C62U A65U], ≤ 0.5; with GUUCCGUUGGCGUAAUGGUAUUGCGUCUCCCUCCUAAGGAGAAGACUGCGCAUUCGAGGCCCGUACGGAACG [A21U C22U G51C G52A U59G], ≤ 0.5. In the case of GUUCCGUUGGCGUAAUGGUAUCGCGUCUCACACCGAAGGAGAAGACUGCGGGUUCGAGUCCCGUACAGAACG [A21U C30A U32A U35G G67A], the yeast fitness was ≤ 0.5. With GUUCCGUUGGCGUAAUGGUAUCGCGUCUCCCUGCUAAGGAGAAGACUGCGGGUUCGCGUCCCGUACGGAACG [A21U C33G A57C] the figure was ≤ 0.5; with GUUCCGUUGGCGUAAUGGUAUCGCGUCUCCCUCCUAAGGAGAAGACUGCGGGUUCGAGUCCCGUACGGCACG [A21U A69C], 0.827; with GUUCCGUUGGCGUAAUGGUAUCGCGUCUCCCUCCUAAGGAGAAGACUGCGGGUUCGUGUACCGUACGCAACG [A21U A57U C60A G68C], ≤ 0.5. To GUUCCGUUGGCGUAAUGGUAUCGCGUCUCCGACCUAAGGAGAAGACUGCGGGUUCGAGUCCCGUACGGAACG [A21U C31G U32A] belongs 0.585; to GUUCCGUUGGCGUAAUGGUAUCGCGUCUCCCUCCUAAGGAGAGCACUGCGGGUUCGAGUCCCGUACGGAACG [A21U A43G G44C], ≤ 0.5; to GUUCCGUUGGCGUAAUGGUAUCGCGUCUCCCUGCUAAGGAGGAAACUGCGGGUUCGAGUCCCGUACGGAACG [A21U C33G A42G G44A], 0.541. To GUUCCGUUGGCGUAAUGGUAUCGCGUCUCCCUCCUAAGGAGAAGUCUGCGGGUUCGAGUCCCGUACGGAACG [A21U A45U] belongs 0.676. Turning to GUUCCGUUGGCGUAAUGGUAUCGCGUCUCCGUCCUAAGGAGAAGACUGCGGGUUCGAGUCCCGUACGGAACG [A21U C31G], the yeast fitness is 0.842. To GUUCCGUUGGCGUAAUGGUAUCGCGUCUCCCUCCUAAGGAGAUGACUGGGGGUUCGAGUCCCGUACGGAACG [A21U A43U C49G] belongs ≤ 0.5. With GUUCCGUUGGCGUAAUGGUAUCGCGUUUCCCUCCUAAGGAGAAAACUGCGGGUUCGAGUCCCGUACGGAACG [A21U C27U G44A], the yeast fitness is ≤ 0.5. Regarding GUUCCGUUGGCGUAAUGGUAUCGCGUCUCCCUCCUAAGGAGGAGACUGCGGGUUUGAGUCCCGUACGGACCG [A21U A42G C55U A70C], the yeast fitness was 0.603. With GUUCCGUUGGCGUAAUGGUAUCGCGUCUAUCUCCUAAGGAGAAGACUGCGGGUUCGAGUCCGGAACGGAACG [A21U C29A C30U C62G U64A] the figure was ≤ 0.5; with GUUCCGUUGGCGUAAUGGUAUUGCGUCUCCCUCCUAAGGAGAAGACUCCGGGUUCGAGUCCCGUGCGGAACG [A21U C22U G48C A65G], ≤ 0.5. With GUUCCGUUGGCGUAAUGGUAUCGCGUCUCCCUACUAAGGAGAAGACUGCGGGUUCGAGUCCCGUACGGAACG [A21U C33A] the figure was 0.578; with GUUCCGUUGGCGUAAUGGUAUUGCGCCUCCCUCCUAAGGAGAAGACUGCGGGUUCGAGUCCCGUACGGAACG [A21U C22U U26C], ≤ 0.5.
